Experimental data: ChEMBL document CHEMBL1140759, “Synthesis, anti-Toxoplasma gondii and antimicrobial activities of benzaldehyde 4-phenyl-3-thiosemicarbazones and 2-[(phenylmethylene)hydrazono]-4-oxo-3-phenyl-5-thiazolidineacetic acids” (Bioorg Med Chem, 2008)
In brackets after ≈: the same amount, converted by molar mass.

Legend:
[1] = test system: Toxoplasma gondii; test: Antiparasitic activity against Toxoplasma gondii infected african green monkey Vero cells at 2 mM assessed as infected cells; assay type: functional
Method in brief: (§1)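 Vero cells were infected with RH-strain tachyzoites (5:1 parasite:cell) for 1 h, washed with PBS, and grown 24 h at 37 °C in medium 199 with 5% FCS. Compound was then added for 24 h. Cells were fixed with Bouin's, stained with Giemsa, and at least 400 cells were counted by light microscopy for the percentage infected. Hydroxyurea and sulfadiazine served as references.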

[2] = test system: Toxoplasma gondii; test: Antiparasitic activity against Toxoplasma gondii infected african green monkey Vero cells at 0.1 mM assessed as infected cells; assay type: functional; method in brief: as §1
[3] = test system: Toxoplasma gondii; test: Antiparasitic activity against Toxoplasma gondii infected african green monkey Vero cells at 5 mM assessed as infected cells; assay type: functional; method in brief: as §1
[4] = test system: Toxoplasma gondii; test: Antiparasitic activity against Toxoplasma gondii infected african green monkey Vero cells at 8 mM assessed as infected cells; assay type: functional; method in brief: as §1
[5] = test system: Toxoplasma gondii; test: Antiparasitic activity against Toxoplasma gondii infected african green monkey Vero cells at 20 mM assessed as infected cells; assay type: functional; method in brief: as §1
[6] = test system: Vero; test: Inhibition of uninfected african green monkey Vero cells; assay type: cell-based; conditions: Chlorocebus sabaeus
[7] = test system: Toxoplasma gondii; test: Inhibition of Toxoplasma gondii infected in african green monkey Vero cells; assay type: functional, organism-based
Method in brief: (§2)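 Infected Vero cultures were exposed to compound at 0.01–30 mM for 24 h, in triplicate per assay. IC50 for infected cells and intracellular parasites was derived by non-linear regression, using trypan blue exclusion.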

[8] = test system: Toxoplasma gondii; test: Inhibition of intracellular parasite Toxoplasma gondii; assay type: functional, organism-based; method in brief: as §2
[9] = test system: Staphylococcus aureus; test: Antimicrobial activity against Staphylococcus aureus at 300 ug/disc; assay type: functional; conditions: read-out: IZ
Method in brief: (§3)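 Disc diffusion on agar plates inoculated with a standardized microbial suspension, with paper discs carrying known compound amounts. DMSO-only discs served as negative controls, and chloramphenicol, rifampicin (bacteria) or nistatin (fungi) as references. The read-out is the mean inhibition zone diameter in mm. Each run was done three times and repeated if results differed.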

[10] = test system: Bacillus subtilis; test: Antimicrobial activity against Bacillus subtilis at 300 ug/disc; assay type: functional; conditions: read-out: IZ; method in brief: as §3
[11] = test system: Micrococcus luteus; test: Antimicrobial activity against Micrococcus luteus at 300 ug/disc; assay type: functional; conditions: read-out: IZ; method in brief: as §3
[12] = test system: Escherichia coli; test: Antimicrobial activity against Escherichia coli at 300 ug/disc; assay type: functional; conditions: read-out: IZ; method in brief: as §3
[13] = test system: Klebsiella pneumoniae; test: Antimicrobial activity against Klebsiella pneumoniae at 300 ug/disc; assay type: functional; conditions: read-out: IZ; method in brief: as §3
[14] = test system: Enterococcus faecalis; test: Antimicrobial activity against Streptococcus faecalis at 300 ug/disc; assay type: functional; conditions: read-out: IZ; method in brief: as §3
[15] = test system: Mycolicibacterium phlei; test: Antimicrobial activity against Mycobacterium phlei at 300 ug/disc; assay type: functional; conditions: read-out: IZ; method in brief: as §3
[16] = test system: Mycolicibacterium smegmatis; test: Antimicrobial activity against Mycobacterium smegmatis at 300 ug/disc; assay type: functional; conditions: read-out: IZ; method in brief: as §3
[17] = test system: Mycobacterium tuberculosis; test: Antimicrobial activity against Mycobacterium tuberculosis at 300 ug/disc; assay type: functional; conditions: read-out: IZ
Method in brief: (§4)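 Agar disc diffusion: paper discs loaded with compound placed on agar plates seeded with a standardised microbial suspension. DMSO-only discs served as negative control. Chloramphenicol and rifampicin (bacteria) or nistatin (fungi) gave reference zones. Read-out was mean zone of inhibition diameter (mm). Each experiment was run three times and repeated if results differed.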

[18] = test system: Saccharomyces cerevisiae; test: Antimicrobial activity against Saccharomyces cerevisiae at 300 ug/disc; assay type: functional; conditions: read-out: IZ; method in brief: as §3
[19] = test system: Candida; test: Antimicrobial activity against Candida sp. IMUR1224 at 300 ug/disc; assay type: functional; conditions: read-out: IZ; method in brief: as §3
[20] = test system: Candida albicans; test: Antimicrobial activity against Candida albicans at 300 ug/disc; assay type: functional; conditions: read-out: IZ; method in brief: as §3
[21] = test system: Candida; test: Antimicrobial activity against Candida sp. IMUR4249 at 300 ug/disc; assay type: functional; conditions: read-out: IZ; method in brief: as §3
[22] = test system: Mycobacterium tuberculosis; test: Antimicrobial activity against Mycobacterium tuberculosis; assay type: functional
[23] = test system: Candida; test: Antimicrobial activity against Candida sp. IMUR4249; assay type: functional
Method in brief: (§5)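 Tube dilution MIC, run on compounds with a disc-diffusion zone of at least 18 mm. The DMSO stock (1 mg/mL) was serially diluted to 10–220 µg/mL final in medium, and strains were inoculated at 10^8/mL. Media were tryptic soy or nutrient agar for bacteria and Sabouraud liquid for fungi, incubated 24–48 h at 37 °C (bacteria) or 30 °C (fungi). MIC is the lowest concentration giving clear tubes.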

[24] = test system: Candida; test: Antimicrobial activity against Candida sp. IMUR720 at 300 ug/disc; assay type: functional; conditions: read-out: IZ; method in brief: as §3
[25] = test system: Enterococcus faecalis; test: Antimicrobial activity against Streptococcus faecalis; assay type: functional; method in brief: as §5
[26] = test system: Staphylococcus aureus; test: Antimicrobial activity against Staphylococcus aureus; assay type: functional; method in brief: as §5
[27] = test system: Mycolicibacterium smegmatis; test: Antimicrobial activity against Mycobacterium smegmatis; assay type: functional; method in brief: as §5
[28] = test system: Staphylococcus aureus; test: Antimicrobial activity against Staphylococcus aureus at 100 ug/disc; assay type: functional; conditions: read-out: IZ; method in brief: as §4
[29] = test system: Bacillus subtilis; test: Antimicrobial activity against Bacillus subtilis at 100 ug/disc; assay type: functional; conditions: read-out: IZ; method in brief: as §3
[30] = test system: Micrococcus luteus; test: Antimicrobial activity against Micrococcus luteus at 100 ug/disc; assay type: functional; conditions: read-out: IZ; method in brief: as §3
[31] = test system: Escherichia coli; test: Antimicrobial activity against Escherichia coli at 100 ug/disc; assay type: functional; conditions: read-out: IZ; method in brief: as §3
[32] = test system: Enterococcus faecalis; test: Antimicrobial activity against Streptococcus faecalis at 100 ug/disc; assay type: functional; conditions: read-out: IZ; method in brief: as §3
[33] = test system: Mycolicibacterium phlei; test: Antimicrobial activity against Mycobacterium phlei at 100 ug/disc; assay type: functional; conditions: read-out: IZ; method in brief: as §3
[34] = test system: Mycolicibacterium smegmatis; test: Antimicrobial activity against Mycobacterium smegmatis at 100 ug/disc; assay type: functional; conditions: read-out: IZ; method in brief: as §3
[35] = test system: Mycobacterium tuberculosis; test: Antimicrobial activity against Mycobacterium tuberculosis at 100 ug/disc; assay type: functional; conditions: read-out: IZ; method in brief: as §4
[36] = test system: Klebsiella pneumoniae; test: Antimicrobial activity against Klebsiella pneumoniae at 100 ug/disc; assay type: functional; conditions: read-out: IZ; method in brief: as §3
[37] = test system: Saccharomyces cerevisiae; test: Antimicrobial activity against Saccharomyces cerevisiae at 100 ug/disc; assay type: functional, organism-based; method in brief: as §4
[38] = test system: Candida; test: Antimicrobial activity against Candida sp. IMUR1224 at 100 ug/disc; assay type: functional, organism-based; method in brief: as §4
[39] = test system: Candida; test: Antimicrobial activity against Candida sp. IMUR4249 at 100 ug/disc; assay type: functional, organism-based; method in brief: as §4
[40] = test system: Candida; test: Antimicrobial activity against Candida sp. IMUR720 at 100 ug/disc; assay type: functional, organism-based; method in brief: as §4

Molecule | Activity [1] | Activity [2] | Activity [3] | Activity [4] | Activity [5] | IC50 [6] | IC50 [7] | IC50 [8] | zone of inhibition at 300 µg/disc [9] | zone of inhibition at 300 µg/disc [10] | zone of inhibition at 300 µg/disc [11] | zone of inhibition at 300 µg/disc [12] | zone of inhibition at 300 µg/disc [13] | zone of inhibition at 300 µg/disc [14] | zone of inhibition at 300 µg/disc [15] | zone of inhibition at 300 µg/disc [16] | zone of inhibition at 300 µg/disc [17] | zone of inhibition at 300 µg/disc [18] | MBC [22] | MIC [22] | other results
O=C(O)CC1S/C(=N\N=C\c2ccc(Cl)c(Cl)c2)N(c2ccccc2)C1=O (configuration not stated) | 0% | 101% | 0% | 0% | 0% | 4000 µM | 1500 µM | 1000 µM | 11 mm | 16 mm | 19 mm | < 7 mm | < 7 mm | 11 mm | 12 mm | 13 mm | 18 mm | < 7 mm | 90 mg/L (≈ 213 µM) | 100 mg/L (≈ 237 µM) | zone of inhibition at 300 µg/disc [19]: < 7 mm; zone of inhibition at 300 µg/disc [20]: 7 mm; zone of inhibition at 300 µg/disc [21]: 21 mm; MFC [23]: 100 mg/L (≈ 237 µM); MIC [23]: 120 mg/L (≈ 284 µM); zone of inhibition at 300 µg/disc [24]: < 7 mm
CC(C)(C)c1cc(/C=N/N=C2\SC(CC(=O)O)C(=O)N2c2ccccc2)cc(C(C)(C)C)c1O (configuration not stated) | 0% | 53.55% | 0% | 0% | 0% | 1000 µM | 1000 µM | 1000 µM | 26 mm | 19 mm | 22 mm | < 7 mm | < 7 mm | 18 mm | 16 mm | 26 mm | 23 mm | < 7 mm | 100 mg/L (≈ 208 µM) | 110 mg/L (≈ 228 µM) | zone of inhibition at 300 µg/disc [19]: < 7 mm; zone of inhibition at 300 µg/disc [20]: 9 mm; zone of inhibition at 300 µg/disc [21]: < 7 mm; MBC [25]: 190 mg/L (≈ 395 µM); MIC [25]: 200 mg/L (≈ 415 µM); MBC [26]: 45 mg/L (≈ 93.4 µM); MIC [26]: 50 mg/L (≈ 104 µM); MBC [27]: 140 mg/L (≈ 291 µM); MIC [27]: 150 mg/L (≈ 311 µM); zone of inhibition at 300 µg/disc [24]: < 7 mm
CO[C@H]1/C=C/O[C@@]2(C)Oc3c(C)c(O)c4c(O)c(c(/C=N/N5CCN(C)CC5)c(O)c4c3C2=O)NC(=O)/C(C)=C\C=C\[C@H](C)[C@H](O)[C@@H](C)[C@@H](O)[C@@H](C)[C@H](OC(C)=O)[C@@H]1C [RIFAMPIN] | – | – | – | – | – | – | – | – | – | – | – | – | – | – | – | – | – | – | 100 mg/L (≈ 122 µM) | 110 mg/L (≈ 134 µM) | zone of inhibition at 100 µg/disc [28]: 31 mm; zone of inhibition at 100 µg/disc [29]: 20 mm; zone of inhibition at 100 µg/disc [30]: 49 mm; zone of inhibition at 100 µg/disc [31]: 14 mm; zone of inhibition at 100 µg/disc [32]: 20 mm; zone of inhibition at 100 µg/disc [33]: 25 mm; zone of inhibition at 100 µg/disc [34]: 30 mm; zone of inhibition at 100 µg/disc [35]: 28 mm; MBC [27]: 130 mg/L (≈ 158 µM); MIC [27]: 140 mg/L (≈ 170 µM)
O=C(N[C@H](CO)[C@H](O)c1ccc([N+](=O)[O-])cc1)C(Cl)Cl [CHLORAMPHENICOL] | – | – | – | – | – | – | – | – | – | – | – | – | – | – | – | – | – | – | – | – | zone of inhibition at 100 µg/disc [28]: 25 mm; zone of inhibition at 100 µg/disc [29]: 27 mm; zone of inhibition at 100 µg/disc [30]: 50 mm; zone of inhibition at 100 µg/disc [31]: 27 mm; zone of inhibition at 100 µg/disc [36]: 25 mm; MBC [25]: 60 mg/L (≈ 186 µM); MIC [25]: 70 mg/L (≈ 217 µM); MBC [26]: 20 mg/L (≈ 61.9 µM); MIC [26]: 25 mg/L (≈ 77.4 µM)
O=C(O)CC1S/C(=N\N=C\c2ccc(Cl)cc2Cl)N(c2ccccc2)C1=O (configuration not stated) | 18.08% | 63.23% | 19.05% | 0% | 0% | 2000 µM | 1500 µM | 1000 µM | 10 mm | 17 mm | 20 mm | < 7 mm | < 7 mm | 15 mm | 12 mm | 16 mm | 22 mm | < 7 mm | 60 mg/L (≈ 142 µM) | 70 mg/L (≈ 166 µM) | zone of inhibition at 300 µg/disc [19]: < 7 mm; zone of inhibition at 300 µg/disc [20]: 7 mm; zone of inhibition at 300 µg/disc [21]: 14 mm; zone of inhibition at 300 µg/disc [24]: < 7 mm
NYSTATIN | – | – | – | – | – | – | – | – | – | – | – | – | – | – | – | – | – | – | – | – | inhibition zone (IZ) [37]: 20 mm; inhibition zone (IZ) [38]: 30 mm; inhibition zone (IZ) [39]: 32 mm; MFC [23]: 70 mg/L; MIC [23]: 80 mg/L; inhibition zone (IZ) [40]: 20 mm
